Measurements reported in ChEMBL document CHEMBL3352812, “Shogaol-huprine hybrids: dual antioxidant and anticholinesterase agents with β-amyloid and tau anti-aggregating properties” (Bioorg Med Chem, 2014).

What was measured:
[1] = Antioxidant activity assessed as ABTS free radical scavenging activity measured as trolox equivalent after 1 hr by spectrophotometry; assay type: physicochemical
Method in brief: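 ABTS radical cation generated by passing 5 mM ABTS stock through MnO2 and filtering; 245 µL radical solution added to 5 µL sample or trolox, stirred 30 s, kept dark 1 h, A734 read against MeOH blanks. Trolox calibration; expressed as µmol trolox/µmol compound; triplicate analyses, mean ± SEM of three experiments.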

[2] = target: Microtubule-associated protein tau (Homo sapiens) (UniProt P10636); assay: Inhibition of aggregation of TAU (unknown origin) expressed in Escherichia coli BL21 (DE3) at 10 uM after 24 hrs by thioflavin S fluorescence assay
Method in brief: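 E. coli BL21(DE3) with pTARA (T7 RNA polymerase under pBAD) transformed with pRKT42 encoding four-repeat tau; overnight culture at 37 °C in M9 with 0.5% glucose, ampicillin 50 µg/mL, chloramphenicol 12.5 µg/mL. Th-S fluorescence at 455 nm (ex 375 nm) normalised to OD600, with induced untreated cells as 100%; mean ± SEM of four experiments.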

Acetylcholinesterase [3] = target: T1, Acetylcholinesterase (Homo sapiens, UniProt P22303); assay: Inhibition of human recombinant AChE using acetylthiocholine iodide as substrate preincubated for 20 mins before substrate addition by Ellman method
[4] = Antioxidant activity assessed as DPPH free radical scavenging activity measured as trolox equivalent after 30 mins by spectrophotometry; assay type: physicochemical; parameters: unit not given beside the values; details: 0.5 h
Method in brief: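 Sample or trolox (5 µL) mixed with 250 µL methanolic DPPH (0.025 g/L), shaken, held in darkness 30 min, absorbance at 515 nm. Calibrated with trolox solutions; reported as µmol trolox/µmol compound; triplicate, mean ± SEM of three experiments.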

[5] = target: Amyloid-beta precursor protein (Homo sapiens) (UniProt P05067); assay: Inhibition of aggregation of amyloid beta (1 to 42) (unknown origin) expressed in Escherichia coli BL21 (DE3) at 10 uM after 24 hrs by thioflavin S fluorescence assay
Method in brief: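 E. coli BL21(DE3) carrying Aβ42 plasmid grown overnight at 37 °C in LB with kanamycin 50 µg/mL; diluted into LB with kanamycin, 1 mM IPTG, compound in DMSO and Th-S, grown 24 h at 37 °C, 1400 rpm; DMSO-only negative control. Th-S emission 455 nm (ex 375 nm) normalised to OD600, induced untreated cells set as 100%; mean ± SEM of four experiments.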

[6] = Antioxidant activity assessed as total polyphenolics measured as gallic acid equivalent after 30 mins by Folin-Ciocalteu assay; assay type: physicochemical; details: 0.5 h
Cholinesterase [7] = target: T2, Cholinesterase (Homo sapiens, UniProt P06276); assay: Inhibition of human serum BChE using butyrylthiocholine iodide preincubated for 20 mins before substrate addition by Ellman method
Method in brief: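 Ellman spectrophotometric assay in 0.1 M phosphate buffer. Enzymes were human recombinant AChE and human serum BChE. Inhibitor (at least 10 increasing concentrations, in duplicate) was preincubated 20 min at 37 °C. Acetylthiocholine iodide (450 µM, AChE) or butyrylthiocholine iodide (300 µM, BChE) was then added and reacted 5 min at 37 °C, with absorbance read at 414 nm. The no-inhibitor control set 100% activity. IC50 came from non-linear regression, at least 4 experiments.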

in vitro = details: PAMPA
Cholinesterase [8] = target: T2, Cholinesterase; assay: Inhibition of human serum BChE using butyrylthiocholine iodide at 10 uM preincubated for 20 mins before substrate addition by Ellman method
Acetylcholinesterase [9] = target: T1, Acetylcholinesterase; assay: Inhibition of human recombinant AChE using acetylthiocholine iodide as substrate at 10 uM preincubated for 20 mins before substrate addition by Ellman method

Chain of Microtubule-associated protein tau (Homo sapiens) (P10636 whole entry): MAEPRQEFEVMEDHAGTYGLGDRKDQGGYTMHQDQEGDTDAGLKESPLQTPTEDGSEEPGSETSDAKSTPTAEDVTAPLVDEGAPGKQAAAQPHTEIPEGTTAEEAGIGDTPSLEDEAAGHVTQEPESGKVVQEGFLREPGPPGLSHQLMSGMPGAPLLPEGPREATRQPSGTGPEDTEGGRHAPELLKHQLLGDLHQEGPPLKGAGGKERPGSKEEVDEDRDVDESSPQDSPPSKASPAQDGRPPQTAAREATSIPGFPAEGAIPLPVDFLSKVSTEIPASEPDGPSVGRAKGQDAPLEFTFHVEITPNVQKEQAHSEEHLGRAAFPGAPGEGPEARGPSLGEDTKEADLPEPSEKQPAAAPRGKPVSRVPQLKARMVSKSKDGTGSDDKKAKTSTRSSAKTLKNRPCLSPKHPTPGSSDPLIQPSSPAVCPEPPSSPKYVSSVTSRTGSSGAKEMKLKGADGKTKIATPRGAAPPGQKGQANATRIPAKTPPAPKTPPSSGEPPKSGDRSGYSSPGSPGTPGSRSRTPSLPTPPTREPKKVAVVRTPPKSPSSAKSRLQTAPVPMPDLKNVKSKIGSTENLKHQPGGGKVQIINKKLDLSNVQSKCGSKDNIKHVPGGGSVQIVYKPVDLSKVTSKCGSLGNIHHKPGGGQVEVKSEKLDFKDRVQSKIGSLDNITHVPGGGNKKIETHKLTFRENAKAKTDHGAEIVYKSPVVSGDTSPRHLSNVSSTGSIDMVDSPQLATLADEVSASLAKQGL
T1 sequence (P22303 whole entry): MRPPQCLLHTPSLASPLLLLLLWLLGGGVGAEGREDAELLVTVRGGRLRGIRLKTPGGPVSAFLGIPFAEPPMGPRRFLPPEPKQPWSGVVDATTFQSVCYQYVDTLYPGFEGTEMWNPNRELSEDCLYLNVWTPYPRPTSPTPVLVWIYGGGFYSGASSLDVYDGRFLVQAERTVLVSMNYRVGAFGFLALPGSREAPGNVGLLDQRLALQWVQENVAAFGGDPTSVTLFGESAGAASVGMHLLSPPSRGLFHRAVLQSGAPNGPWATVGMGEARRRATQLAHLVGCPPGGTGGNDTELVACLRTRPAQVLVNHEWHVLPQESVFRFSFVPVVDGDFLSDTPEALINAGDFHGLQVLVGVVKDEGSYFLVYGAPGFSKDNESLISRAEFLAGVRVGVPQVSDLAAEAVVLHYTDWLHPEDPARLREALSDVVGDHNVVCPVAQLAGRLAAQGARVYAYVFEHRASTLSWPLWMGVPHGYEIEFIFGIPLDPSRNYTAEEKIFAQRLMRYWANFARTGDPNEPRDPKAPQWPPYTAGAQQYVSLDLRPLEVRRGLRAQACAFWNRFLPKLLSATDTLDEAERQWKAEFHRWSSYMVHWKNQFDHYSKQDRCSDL
Chain of Amyloid-beta precursor protein (Homo sapiens) (P05067 whole entry): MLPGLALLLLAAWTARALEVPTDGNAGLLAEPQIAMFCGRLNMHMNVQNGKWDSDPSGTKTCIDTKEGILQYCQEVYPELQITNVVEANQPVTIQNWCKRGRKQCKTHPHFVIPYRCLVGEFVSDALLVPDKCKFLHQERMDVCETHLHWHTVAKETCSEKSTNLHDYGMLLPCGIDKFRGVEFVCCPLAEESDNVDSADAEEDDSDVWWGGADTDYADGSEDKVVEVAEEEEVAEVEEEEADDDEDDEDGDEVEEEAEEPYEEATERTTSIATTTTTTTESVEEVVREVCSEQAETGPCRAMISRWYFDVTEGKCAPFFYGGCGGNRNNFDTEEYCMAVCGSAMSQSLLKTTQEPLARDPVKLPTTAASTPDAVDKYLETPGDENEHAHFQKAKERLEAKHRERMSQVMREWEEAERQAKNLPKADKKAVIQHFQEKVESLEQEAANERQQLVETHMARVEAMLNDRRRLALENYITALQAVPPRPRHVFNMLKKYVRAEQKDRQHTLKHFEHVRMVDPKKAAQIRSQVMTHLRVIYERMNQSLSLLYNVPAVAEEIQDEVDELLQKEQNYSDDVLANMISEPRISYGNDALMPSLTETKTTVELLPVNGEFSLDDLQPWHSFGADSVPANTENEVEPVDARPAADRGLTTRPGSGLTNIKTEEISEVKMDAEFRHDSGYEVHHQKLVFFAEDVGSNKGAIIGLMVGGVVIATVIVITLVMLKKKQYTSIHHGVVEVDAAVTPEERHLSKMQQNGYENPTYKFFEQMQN
T2 sequence (P06276 whole entry): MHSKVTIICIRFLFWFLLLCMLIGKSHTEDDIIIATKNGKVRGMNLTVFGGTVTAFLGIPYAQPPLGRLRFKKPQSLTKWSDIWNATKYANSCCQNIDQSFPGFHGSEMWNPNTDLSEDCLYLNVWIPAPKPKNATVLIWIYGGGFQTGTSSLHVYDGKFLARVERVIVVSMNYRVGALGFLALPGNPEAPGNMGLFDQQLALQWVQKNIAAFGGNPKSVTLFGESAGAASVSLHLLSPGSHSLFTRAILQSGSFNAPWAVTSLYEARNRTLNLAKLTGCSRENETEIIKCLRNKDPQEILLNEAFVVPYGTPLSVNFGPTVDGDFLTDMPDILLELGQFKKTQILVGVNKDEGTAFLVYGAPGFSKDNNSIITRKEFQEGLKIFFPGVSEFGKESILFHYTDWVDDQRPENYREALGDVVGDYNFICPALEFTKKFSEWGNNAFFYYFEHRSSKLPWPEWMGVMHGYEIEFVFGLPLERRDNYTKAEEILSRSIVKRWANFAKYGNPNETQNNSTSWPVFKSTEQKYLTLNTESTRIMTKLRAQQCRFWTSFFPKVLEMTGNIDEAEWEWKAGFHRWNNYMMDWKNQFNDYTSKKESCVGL

Row | Structure (SMILES) | Activity [1] | inhibition [2] | IC50 (Acetylcholinesterase [3]) | Activity [4] | inhibition [5] | Activity [6] | IC50 (Cholinesterase [7]) | Papp (in vitro) | inhibition (Cholinesterase [8]) | inhibition (Acetylcholinesterase [9])
1 | COc1cc(CCC(=O)/C=C/c2ccc(CNc3c4c(nc5cc(Cl)ccc35)CC3CC(C)=CC4C3)cc2)ccc1O (stereo not given) | 10.5 | 51% | 0.0183 µM | 8.8 | 70.6% | 50 mgequiv/g | 0.742 µM | 6.5 ×10⁻⁶ cm/s |  | 
2 | COc1cc(CCC(=O)/C=C/c2ccc(CNc3c4c(nc5cc(Cl)ccc35)CC3CC(C)=CC4C3)cc2)cc(CN(C)C)c1O (stereo not given) | 11.8 | 40.1% | 0.0211 µM | 2.8 | 53.9% | 68.8 mgequiv/g | 0.181 µM | 8.4 ×10⁻⁶ cm/s |  | 
3 | CCCCC/C=C/C(=O)CCc1ccc(O)c(OC)c1 [SHOGAOL] | 26.2 | 9.2% |  | 12.2 | 10.5% | 384 mgequiv/g |  | 14.7 ×10⁻⁶ cm/s | 6% | 28%
4 | COc1cc(CCC(=O)/C=C/CCCNc2c3c(nc4cc(Cl)ccc24)CC2CC(C)=CC3C2)ccc1O (stereo not given) | 7.6 | 35.2% | 0.0067 µM | 6.6 | 39.3% | 29.8 mgequiv/g | 0.982 µM | 11.7 ×10⁻⁶ cm/s |  | 
5 | CC1=CC2Cc3nc4cc(Cl)ccc4c(N)c3C(C1)C2 (stereo not given) [HUPRINE Y] | 2.6 | 7.6% |  | 1 | 8.9% | 10.2 mgequiv/g |  |  |  | 
6 | O=C(O)c1cc(O)c(O)c(O)c1 [GALLIC ACID] | 18.6 |  |  | 10.3 |  | 1033 mgequiv/g |  |  |  | 
